Assay type in all cases: functional
One experiment relates to Penicillium chrysogenum. Nature of the experiment: Antifungal activity against Penicillium chrysogenum assessed as growth inhibition after 48 to 72 hrs by broth microdilution method.
In a further experiment the test system is Fusarium oxysporum. Nature of the experiment: Antifungal activity against Fusarium oxysporum assessed as growth inhibition after 48 to 72 hrs by broth microdilution method.
A further experiment has as its system Aspergillus fumigatus. Nature of the experiment: Antifungal activity against Aspergillus fumigatus assessed as growth inhibition after 48 to 72 hrs by broth microdilution method.
The test system of a further experiment is Aspergillus flavus. Nature of the experiment: Antifungal activity against Aspergillus flavus assessed as growth inhibition after 48 to 72 hrs by broth microdilution method. (Broth dilution looks for growth in wells or tubes with falling amounts of substance.)
A further experiment deals with Aspergillus niger. Nature of the experiment: Antifungal activity against Aspergillus niger assessed as growth inhibition after 48 to 72 hrs by broth microdilution method.
In the next experiment the test system is Candida albicans. Nature of the experiment: Antifungal activity against Candida albicans assessed as growth inhibition after 48 to 72 hrs by broth microdilution method.
The test system of another experiment is Staphylococcus aureus. Nature of the experiment: Antibacterial activity against Staphylococcus aureus assessed as growth inhibition after 18 hrs by broth microdilution method.
The subject of the next experiment is Pseudomonas aeruginosa. As to the kind of experiment: Antibacterial activity against Pseudomonas aeruginosa assessed as growth inhibition after 18 hrs by broth microdilution method.
The nature of experiment [1]: Cytotoxicity against mouse Daltons ascitic lymphoma cells assessed as dead cells at 100 ug/ml after 3 hrs by trypan blue exclusion assay relative to control. Put shortly: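 DAL cells (0.2 mL, 10⁶ cells/mL) mixed with ice-cold PBS pH 7.4 and compound (100 µg/mL), held at 37 °C under 5% CO₂ for 3 h. Aliquot then stained with 0.4% trypan blue in normal saline for 5–15 min at room temperature. Live and dead cells counted in a Neubauer chamber; % dead = dead/(dead+live) × 100.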

The subject of another experiment is Streptococcus mutans. As to the kind of experiment: Antibacterial activity against Streptococcus mutans assessed as growth inhibition after 18 hrs by broth microdilution method.
The next experiment relates to Klebsiella pneumoniae. As to the kind of experiment: Antibacterial activity against Klebsiella pneumoniae assessed as growth inhibition after 18 hrs by broth microdilution method.
The test system of a further experiment is Escherichia coli. Nature of the experiment: Antibacterial activity against Escherichia coli assessed as growth inhibition after 18 hrs by broth microdilution method.
A further experiment relates to Enterococcus faecalis. Nature of the experiment: Antibacterial activity against Enterococcus faecalis assessed as growth inhibition after 18 hrs by broth microdilution method.

SMILES strings stand for the structures. Values after ≈ are worked out from the molar mass of the structure shown. Bounds are passed on as bounds.

As a reminder, the MIC is the lowest concentration that inhibits growth of the organism. For `OC(Cn1cncn1)(Cn1cncn1)c1ccc(F)cc1F` [FLUCONAZOLE], the MIC in the experiment with Penicillium chrysogenum was 8 µg/mL (≈ 26.1 µM); in the experiment on Fusarium oxysporum it was 8 µg/mL (≈ 26.1 µM); in the experiment with Aspergillus fumigatus it was 8 µg/mL (≈ 26.1 µM); with Aspergillus flavus, 8 µg/mL (≈ 26.1 µM); in the experiment with Aspergillus niger, 8 µg/mL (≈ 26.1 µM); with Candida albicans, 16 µg/mL (≈ 52.2 µM).
One may read the mortality as the percentage killed. Turning to `O=c1cc(Cn2c3ccccc3n3c(=O)cc(C(F)(F)F)nc23)c2cc(F)ccc2o1`, the MIC came out at 100 µg/mL (≈ 233 µM) with Staphylococcus aureus; 0.2 µg/mL (≈ 0.466 µM) in the experiment with Penicillium chrysogenum; 0.2 µg/mL (≈ 0.466 µM) in the experiment with Fusarium oxysporum; 1.6 µg/mL (≈ 3.73 µM) in the experiment on Aspergillus fumigatus; 1.6 µg/mL (≈ 3.73 µM) in the experiment with Aspergillus flavus; 100 µg/mL (≈ 233 µM) with Pseudomonas aeruginosa. In addition, the minimum inhibitory concentration (MIC) turned out to be 25 µg/mL (≈ 58.2 µM) in the experiment on Aspergillus niger; 12.5 µg/mL (≈ 29.1 µM) in the experiment with Streptococcus mutans; 100 µg/mL (≈ 233 µM) in the experiment on Klebsiella pneumoniae; 50 µg/mL (≈ 116 µM) in the experiment on Candida albicans; 100 µg/mL (≈ 233 µM) with Escherichia coli; 0.8 µg/mL (≈ 1.86 µM) with Enterococcus faecalis. The mortality at 100 µg/mL in experiment [1] stood at 79%.
For the molecule `O=c1cc(C(F)(F)F)nc2[nH]c3ccccc3n12`, the MIC stood at 100 µg/mL (≈ 395 µM) in the experiment on Staphylococcus aureus; 0.4 µg/mL (≈ 1.58 µM) with Penicillium chrysogenum; 0.2 µg/mL (≈ 0.79 µM) in the experiment with Fusarium oxysporum; 0.8 µg/mL (≈ 3.16 µM) with Aspergillus fumigatus; 0.8 µg/mL (≈ 3.16 µM) with Aspergillus flavus; 100 µg/mL (≈ 395 µM) in the experiment on Pseudomonas aeruginosa. The minimal inhibitory concentration (MIC) in the experiment with Aspergillus niger was determined as 6.25 µg/mL (≈ 24.7 µM); with Streptococcus mutans it was 50 µg/mL (≈ 197 µM); in the experiment with Klebsiella pneumoniae it was 100 µg/mL (≈ 395 µM); with Candida albicans it was 1.6 µg/mL (≈ 6.32 µM); with Escherichia coli, 100 µg/mL (≈ 395 µM); in the experiment on Enterococcus faecalis, 0.2 µg/mL (≈ 0.79 µM). Also, the mortality at 100 µg/mL in experiment [1] was 80%.
Consider `O=c1cc(-c2ccc(F)cc2)nc2[nH]c3ccccc3n12`, for which the minimum inhibitory concentration (MIC) in the experiment with Staphylococcus aureus came out at 100 µg/mL (≈ 358 µM); with Penicillium chrysogenum, 0.4 µg/mL (≈ 1.43 µM); in the experiment with Fusarium oxysporum, 0.4 µg/mL (≈ 1.43 µM); with Aspergillus fumigatus, 0.2 µg/mL (≈ 0.716 µM); in the experiment with Aspergillus flavus, 0.2 µg/mL (≈ 0.716 µM); with Pseudomonas aeruginosa it was 100 µg/mL (≈ 358 µM). Besides, the MIC with Aspergillus niger came to 1.6 µg/mL (≈ 5.73 µM); with Streptococcus mutans, 12.5 µg/mL (≈ 44.8 µM); in the experiment with Klebsiella pneumoniae, 100 µg/mL (≈ 358 µM); with Candida albicans, 1.6 µg/mL (≈ 5.73 µM); in the experiment on Escherichia coli it was 100 µg/mL (≈ 358 µM); with Enterococcus faecalis it was 0.2 µg/mL (≈ 0.716 µM). Besides, in experiment [1], the mortality at 100 µg/mL was 83%.
On to `O=c1[nH]cc(F)c(=O)[nH]1` [FLUOROURACIL], for which, in experiment [1], the mortality at 100 µg/mL worked out at 88%.
With `O=c1cc(-c2cccc(Cl)c2)nc2[nH]c3ccccc3n12`, the MIC was 100 µg/mL (≈ 338 µM) in the experiment with Staphylococcus aureus; 0.4 µg/mL (≈ 1.35 µM) in the experiment on Penicillium chrysogenum; 0.2 µg/mL (≈ 0.676 µM) with Fusarium oxysporum; 0.2 µg/mL (≈ 0.676 µM) in the experiment on Aspergillus fumigatus; 0.2 µg/mL (≈ 0.676 µM) in the experiment with Aspergillus flavus; 100 µg/mL (≈ 338 µM) with Pseudomonas aeruginosa. The MIC with Aspergillus niger amounted to 25 µg/mL (≈ 84.5 µM); with Streptococcus mutans, 25 µg/mL (≈ 84.5 µM); in the experiment on Klebsiella pneumoniae it was 100 µg/mL (≈ 338 µM); in the experiment with Candida albicans it was 1.6 µg/mL (≈ 5.41 µM); with Escherichia coli, 100 µg/mL (≈ 338 µM); with Enterococcus faecalis, 0.2 µg/mL (≈ 0.676 µM). The mortality at 100 µg/mL in experiment [1] is 71%.
Regarding `Oc1cc(-c2ccccc2)nc2nc3ccccc3n12`, the MIC amounted to 100 µg/mL (≈ 383 µM) in the experiment with Staphylococcus aureus; 0.2 µg/mL (≈ 0.765 µM) with Penicillium chrysogenum; 0.2 µg/mL (≈ 0.765 µM) in the experiment on Fusarium oxysporum; 0.8 µg/mL (≈ 3.06 µM) in the experiment on Aspergillus fumigatus; 0.8 µg/mL (≈ 3.06 µM) with Aspergillus flavus; 100 µg/mL (≈ 383 µM) in the experiment with Pseudomonas aeruginosa. The MIC in the experiment on Aspergillus niger was determined as 6.25 µg/mL (≈ 23.9 µM); in the experiment on Streptococcus mutans, 100 µg/mL (≈ 383 µM); in the experiment with Klebsiella pneumoniae, 100 µg/mL (≈ 383 µM); with Candida albicans it was 1.6 µg/mL (≈ 6.12 µM); in the experiment on Escherichia coli, 100 µg/mL (≈ 383 µM); in the experiment with Enterococcus faecalis it was 0.2 µg/mL (≈ 0.765 µM). The mortality at 100 µg/mL in [1] was 58%.
As to `Cc1ccc2oc(=O)cc(Cn3c4ccccc4n4c(=O)cc(C(F)(F)F)nc34)c2c1`, the MIC in the experiment on Staphylococcus aureus is 100 µg/mL (≈ 235 µM); in the experiment on Penicillium chrysogenum it was 0.2 µg/mL (≈ 0.47 µM); with Fusarium oxysporum, 0.2 µg/mL (≈ 0.47 µM); with Aspergillus fumigatus it was 25 µg/mL (≈ 58.8 µM); in the experiment with Aspergillus flavus it was 12.5 µg/mL (≈ 29.4 µM); in the experiment with Pseudomonas aeruginosa, greater than 100 µg/mL. Moreover, the MIC in the experiment with Aspergillus niger stood at 12.5 µg/mL (≈ 29.4 µM); with Streptococcus mutans, 12.5 µg/mL (≈ 29.4 µM); in the experiment on Klebsiella pneumoniae it was 100 µg/mL (≈ 235 µM); in the experiment with Candida albicans, 50 µg/mL (≈ 118 µM); in the experiment with Escherichia coli it was 100 µg/mL (≈ 235 µM); in the experiment on Enterococcus faecalis it was 0.4 µg/mL (≈ 0.94 µM). In addition, the mortality at 100 µg/mL in [1] worked out at 69%.
As to `O=c1cc(-c2cccc(F)c2)nc2[nH]c3ccccc3n12`, the MIC in the experiment with Staphylococcus aureus was 100 µg/mL (≈ 358 µM); in the experiment with Penicillium chrysogenum, 0.2 µg/mL (≈ 0.716 µM); in the experiment on Fusarium oxysporum it was 0.4 µg/mL (≈ 1.43 µM); in the experiment with Aspergillus fumigatus, 0.8 µg/mL (≈ 2.86 µM); in the experiment on Aspergillus flavus, 0.8 µg/mL (≈ 2.86 µM); with Pseudomonas aeruginosa it was 25 µg/mL (≈ 89.5 µM). Further, the MIC in the experiment with Aspergillus niger amounted to 12.5 µg/mL (≈ 44.8 µM); in the experiment on Streptococcus mutans, 12.5 µg/mL (≈ 44.8 µM); in the experiment with Klebsiella pneumoniae it was 100 µg/mL (≈ 358 µM); in the experiment on Candida albicans it was 1.6 µg/mL (≈ 5.73 µM); in the experiment with Escherichia coli it was 100 µg/mL (≈ 358 µM); in the experiment with Enterococcus faecalis, 0.2 µg/mL (≈ 0.716 µM). In addition, the mortality at 100 µg/mL in [1] came out at 54%.

For the origin of these results see ChEMBL document CHEMBL2434922, “Microwave assisted synthesis of dihydrobenzo[4,5]imidazo[1,2-a]pyrimidin-4-ones; synthesis, in vitro antimicrobial and anticancer activities of novel coumarin substituted dihydrobenzo[4,5]imidazo[1,2-a]pyrimidin-4-ones” (2013).
